From publication PMC3150598 (Journal of medicinal chemistry, 2011)

What was measured:
HDACs 1–9 = assay: HDAC assay: biochemical profiling against purified HDAC isoforms
HDAC [1] = details: cited from earlier work
HDAC [2] = details: cited from earlier work; remark: listed apart in the source
[3] = Blood half-life of 1a after i.v. or p.o. administration; type: in vivo, C57BL/6 mice; details: for dosed compound still present in whole blood: i.v., after initial burst phase
[4] = Biodistribution of 1a after i.v. injection; type: in vivo, C57BL/6 mice; details: 1 hour and 3 hours after i.v. injection
In short: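 Six C57BL/6 mice received 241 ± 18 μCi of the 18F-labelled test compound by tail-vein i.v. injection. Groups were killed at 1 h (n=3) and 3 h (n=3) post-injection. Tissues were excised and weighed, and radioactivity was gamma-counted and expressed as %ID/g.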

[5] = system: A2780 human ovarian cancer cells; assay: PET-CT of A2780 tumor xenograft before and after competition with cold SAHA; type: in vivo, Nu/Nu mice; details: after systemic administration

O=C(CCCCCCC(=O)Nc1ccc([19F])cc1)NO [1b, N-Hydroxy-N'-(4-fluorophenyl)octanediamide]
potency and selectivity of inhibition of primary HDAC targets compared with SAHA (HDACs 1–9; HDACs 1–3 and 6): virtually indistinguishable from SAHA
HDAC isoforms inhibited (HDACs 1–9; profiled against purified HDACs 1–9): inhibited only HDACs 1–3 and 6

Nc1ccccc1NC(=O)c1ccc(CNC(=O)OCc2cccnc2)cc1 [5b]
HDAC isoform selectivity (HDAC [1]): selective for HDAC1–3
potency relative to SAHA (fold less potent) (HDAC [1]): 20–70 fold

O=C(C[18F])NCCCCCC(=O)Nc1ccccc1 [compound 4, 6-([18F]-fluoroacetamide)-1-hexanoicanilide]
metabolism in vivo (HDAC [2]): rapidly metabolized in vivo

O=C(CCCCCCC(=O)Nc1ccc([18F])cc1)NO [1a, 18F-suberoylanilide hydroxamic acid]
HDAC potency (HDACs 1–9): low nanomolar potency
dosed compound still present in whole blood ([3]; formulation A (60% PEG400, 40% water)): < 1%
dosed compound still present in whole blood ([3]; formulation B (10%DMSO, 90% water)): ~3%
terminal half-life relative to initial t1/2 ([3]; single bolus i.v.): approximately 10 times longer
concentration in cardiac tissue [4]: comparatively low concentrations
tissues with highest concentration [4]: kidney, liver and blood
tissues with lowest concentration [4]: thymus and brain
accumulation in tumors [5]: accumulate in tumors in a time-dependent manner
